Assay results from ChEMBL document CHEMBL2021766, “Antiplasmodial activity of novel keto-enamine chalcone-chloroquine based hybrid pharmacophores” (Bioorg Med Chem, 2012).
In brackets after ≈: the same amount, converted by molar mass.

How the values were obtained:
Plasmodium falciparum = experiment: Antimalarial activity against chloroquine-sensitive ring stage Plasmodium falciparum 3D7 after 72 hrs by SYBR Green-I assay; assay type: functional, organism-based; settings: 3D7, 72 h
In short: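 Asynchronous P. falciparum 3D7 culture (over 80% ring stages), 1.0% parasitized cell suspension at 0.8% parasitaemia, incubated with twofold serial dilutions at 37 °C, 5% CO2/air, 72 h. Lysis buffer with 1× SYBR Green-I added, 1 h at 37 °C. Fluorescence read at 485/530 nm excitation/emission. IC50 from triplicate experiments.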

[1] = Selectivity index, ratio of CC50 for monkey Vero cells to IC50 for chloroquine-sensitive ring stage Plasmodium falciparum 3D7; assay type: functional
In short: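 Vero cells exposed to dilutions of test agents for 72 h; MTT read-out (modified Mosmann method); CC50 by non-linear regression. Ratio taken against the 3D7 IC50 from SYBR Green-I assay.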

Plasmodium yoelii [2] = experiment: Inhibition of beta-hematin formation in Plasmodium yoelii infected Swiss mouse plasma using hemin as substrate after 16 hrs by spectrophotometry; assay type: functional
In short: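 Plasma taken by cardiac puncture into 2.0% citrate from male Swiss mice (15–20 g) infected with 1 × 10^5 P. yoelii RBCs, at about 50% parasitemia. Mix: 100 mM sodium acetate pH 5.1, 50 µL plasma, 100 µM hemin, compound, in triplicate, 37 °C for 16 h with shaking. Pellet washed in Tris–HCl pH 7.4 with 2.5% SDS. IC50 = 50% inhibition; three experiments in triplicate.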

Plasmodium yoelii [3] = experiment: Antimalarial activity against chloroquine-resistant Plasmodium yoelii N-67 infected Swiss mouse assessed as suppression of parasitemia at 100 mg/kg/day, po qd for 4 days measured on day 4; assay type: functional; settings: N-67, 96 h
In short: (§1)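 Swiss mice infected with P. yoelii N-67 (1 × 10⁵ parasitized RBC, day 0). Test agents were given as aqueous suspensions with a few drops of Tween 80, orally at 100 mg/kg/day, once daily on days 0–3, to groups of five. Parasitaemia was read from thin blood smears on days 4 and 6. Percent suppression was calculated from group means versus untreated controls. Survival and cure were followed to day 30.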

Plasmodium yoelii [4] = experiment: Antimalarial activity against chloroquine-resistant Plasmodium yoelii N-67 infected Swiss mouse assessed as suppression of parasitemia at 100 mg/kg/day, po qd for 4 days measured on day 6; assay type: functional; in short: as §1
Plasmodium yoelii [5] = experiment: Antimalarial activity against chloroquine-resistant Plasmodium yoelii N-67 infected Swiss mouse assessed as mean survival time at 100 mg/kg/day, po qd for 4 days; assay type: functional; in short: as §1
Plasmodium yoelii [6] = experiment: Antimalarial activity against chloroquine-resistant Plasmodium yoelii N-67 infected Swiss mouse assessed as suppression of parasitemia at 20 mg/kg/day, po qd for 4 days measured on day 4; assay type: functional; settings: N-67, 96 h
Plasmodium yoelii [7] = experiment: Antimalarial activity against chloroquine-resistant Plasmodium yoelii N-67 infected Swiss mouse assessed as suppression of parasitemia at 20 mg/kg/day, po qd for 4 days measured on day 6; assay type: functional
Plasmodium yoelii [8] = experiment: Antimalarial activity against chloroquine-resistant Plasmodium yoelii N-67 infected Swiss mouse assessed as suppression of parasitemia at 10 mg/kg/day, po qd for 4 days measured on day 4; assay type: functional; settings: N-67, 96 h
Plasmodium yoelii [9] = experiment: Antimalarial activity against chloroquine-resistant Plasmodium yoelii N-67 infected Swiss mouse assessed as suppression of parasitemia at 10 mg/kg/day, po qd for 4 days measured on day 6; assay type: functional
Plasmodium yoelii [10] = experiment: Antimalarial activity against chloroquine-resistant Plasmodium yoelii N-67 infected Swiss mouse assessed as mean survival time at 20 mg/kg/day, po qd for 4 days; assay type: functional
Plasmodium yoelii [11] = experiment: Antimalarial activity against chloroquine-resistant Plasmodium yoelii N-67 infected Swiss mouse assessed as mean survival time at 10 mg/kg/day, po qd for 4 days; assay type: functional

IC50 (Plasmodium falciparum)	IC50 (Plasmodium yoelii [2])	SMILES	Ratio CC50/IC50 [1]	inhibition in vivo at 100 mg/kg/day (Plasmodium yoelii [3])	inhibition in vivo at 100 mg/kg/day (Plasmodium yoelii [4])	MST (Plasmodium yoelii [5])	other results
0.08 µg/mL (≈ 0.145 µM)	3.21 µg/mL (≈ 5.84 µM)	CCC(C)C1=CC(/C=C/C(=O)c2ccco2)=CC(=C\Nc2ccc(Nc3ccnc4cc(Cl)ccc34)cc2)/C1=O (stereo not given)	678.11	–	–	–	–
0.0282 µg/mL (≈ 0.0515 µM)	8.06 µg/mL (≈ 14.7 µM)	CC(C)(C)C1=CC(/C=C/C(=O)c2ccc(Cl)cc2)=CC(=C\NCCNc2ccnc3cc(Cl)ccc23)/C1=O	868.3	–	–	–	–
0.0351 µg/mL (≈ 0.0702 µM)	3.48 µg/mL (≈ 6.96 µM)	CC1=CC(/C=C/C(=O)c2ccc(O)cc2)=CC(=C\NCCCNc2ccnc3cc(Cl)ccc23)/C1=O	505.98	–	–	–	–
0.0388 µg/mL (≈ 0.0754 µM)	5.34 µg/mL (≈ 10.4 µM)	COc1ccc(C(=O)/C=C/C2=CC(=C\NCCCNc3ccnc4cc(Cl)ccc34)/C(=O)C(C)=C2)cc1	295.66	–	–	–	–
0.0429 µg/mL (≈ 0.0827 µM)	2.9 µg/mL (≈ 5.59 µM)	CC1=CC(/C=C/C(=O)c2ccc(Cl)cc2)=CC(=C\NCCCNc2ccnc3cc(Cl)ccc23)/C1=O	513.99	–	–	–	–
0.0424 µg/mL (≈ 0.0783 µM)	2.93 µg/mL (≈ 5.41 µM)	CCC(C)C1=CC(/C=C/C(=O)c2ccc(O)cc2)=CC(=C\NCCCNc2ccnc3cc(Cl)ccc23)/C1=O (stereo not given)	486.57	–	–	–	–
0.0418 µg/mL (≈ 0.0752 µM)	6.59 µg/mL (≈ 11.9 µM)	CCC(C)C1=CC(/C=C/C(=O)c2ccc(OC)cc2)=CC(=C\NCCCNc2ccnc3cc(Cl)ccc23)/C1=O (stereo not given)	549.12	–	–	–	–
0.0419 µg/mL (≈ 0.0748 µM)	6.08 µg/mL (≈ 10.8 µM)	CCC(C)C1=CC(/C=C/C(=O)c2ccc(Cl)cc2)=CC(=C\NCCCNc2ccnc3cc(Cl)ccc23)/C1=O (stereo not given)	491.77	–	–	–	–
0.201 µg/mL (≈ 0.366 µM)	4.35 µg/mL (≈ 7.94 µM)	COc1ccc(C(=O)/C=C/C2=CC(=C\Nc3ccc(Nc4ccnc5cc(Cl)ccc45)cc3)/C(=O)C(C)=C2)cc1	315.33	–	–	–	–
0.16 µg/mL (≈ 0.299 µM)	3.78 µg/mL (≈ 7.05 µM)	CC1=CC(/C=C/C(=O)c2ccc(F)cc2)=CC(=C\Nc2ccc(Nc3ccnc4cc(Cl)ccc34)cc2)/C1=O	407.52	–	–	–	–
0.38 µg/mL (≈ 0.639 µM)	7.88 µg/mL (≈ 13.3 µM)	CC(C)(C)C1=CC(/C=C/C(=O)c2ccc(Cl)cc2)=CC(=C\Nc2ccc(Nc3ccnc4cc(Cl)ccc34)cc2)/C1=O	196.7	–	–	–	–
> 0.1 µg/mL	13.9 µg/mL (≈ 21.8 µM)	CC(C)(C)C1=CC(/C=C/C(=O)c2ccc(Br)cc2)=CC(=C\Nc2ccc(Nc3ccnc4cc(Cl)ccc34)cc2)/C1=O	–	–	–	–	–
0.00363 µg/mL (≈ 0.00747 µM)	2.89 µg/mL (≈ 5.95 µM)	CC1=CC(/C=C/C(=O)c2ccc(O)cc2)=CC(=C\NCCNc2ccnc3cc(Cl)ccc23)/C1=O	27548.21	–	–	–	–
0.0167 µg/mL (≈ 0.0333 µM)	3.01 µg/mL (≈ 6.02 µM)	COc1ccc(C(=O)/C=C/C2=CC(=C\NCCNc3ccnc4cc(Cl)ccc34)/C(=O)C(C)=C2)cc1	1137.97	–	–	–	–
0.0222 µg/mL (≈ 0.044 µM)	2.99 µg/mL (≈ 5.93 µM)	CC1=CC(/C=C/C(=O)c2ccc(Cl)cc2)=CC(=C\NCCNc2ccnc3cc(Cl)ccc23)/C1=O	3755.43	–	–	–	–
0.022 µg/mL (≈ 0.0417 µM)	2.71 µg/mL (≈ 5.13 µM)	CCC(C)C1=CC(/C=C/C(=O)c2ccc(O)cc2)=CC(=C\NCCNc2ccnc3cc(Cl)ccc23)/C1=O (stereo not given)	1071.27	–	–	–	–
0.0183 µg/mL (≈ 0.0337 µM)	12.6 µg/mL (≈ 23.2 µM)	CCC(C)C1=CC(/C=C/C(=O)c2ccc(OC)cc2)=CC(=C\NCCNc2ccnc3cc(Cl)ccc23)/C1=O (stereo not given)	1058.05	–	–	–	–
0.0179 µg/mL (≈ 0.0328 µM)	11.2 µg/mL (≈ 20.5 µM)	CCC(C)C1=CC(/C=C/C(=O)c2ccc(Cl)cc2)=CC(=C\NCCNc2ccnc3cc(Cl)ccc23)/C1=O (stereo not given)	1014.51	–	–	–	–

SMILES	IC50 (Plasmodium falciparum)	IC50 (Plasmodium yoelii [2])	Ratio CC50/IC50 [1]	inhibition in vivo at 100 mg/kg/day (Plasmodium yoelii [3])	inhibition in vivo at 100 mg/kg/day (Plasmodium yoelii [4])	MST (Plasmodium yoelii [5])	other results
CCC(C)C1=CC(/C=C/C(=O)c2ccco2)=CC(=C\NCCNc2ccnc3cc(Cl)ccc23)/C1=O (stereo not given)	0.00709 µg/mL (≈ 0.0141 µM)	2.89 µg/mL (≈ 5.76 µM)	1138.22	99.5%	85.8%	17.6 days	–
CCC(C)C1=CC(/C=C/C(=O)c2cccs2)=CC(=C\NCCNc2ccnc3cc(Cl)ccc23)/C1=O (stereo not given)	0.0091 µg/mL (≈ 0.0176 µM)	2.62 µg/mL (≈ 5.06 µM)	1373.63	99.4%	86.7%	18.2 days	–
CC(C)(C)C1=CC(/C=C/C(=O)c2ccc(F)cc2)=CC(=C\NCCNc2ccnc3cc(Cl)ccc23)/C1=O	0.00719 µg/mL (≈ 0.0136 µM)	13.8 µg/mL (≈ 26 µM)	1499.3	99.9%	97%	18.4 days	–
CC(C)(C)C1=CC(/C=C/C(=O)c2ccc(Br)cc2)=CC(=C\NCCNc2ccnc3cc(Cl)ccc23)/C1=O	0.00464 µg/mL (≈ 0.00785 µM)	21.9 µg/mL (≈ 37.1 µM)	1883.62	99.9%	96.7%	17.6 days	–
CC1=CC(/C=C/C(=O)c2ccc(C)cc2)=CC(=C\NCCNc2ccnc3cc(Cl)ccc23)/C1=O	0.00975 µg/mL (≈ 0.0201 µM)	2.91 µg/mL (≈ 6.01 µM)	1034.23	99.8%	88.7%	17.6 days	–
CC1=CC(/C=C/C(=O)c2ccc(F)cc2)=CC(=C\NCCNc2ccnc3cc(Cl)ccc23)/C1=O	0.0109 µg/mL (≈ 0.0222 µM)	2.91 µg/mL (≈ 5.96 µM)	1034.23	99.5%	83.5%	15.6 days	–
CC1=CC(/C=C/C(=O)c2ccc(Br)cc2)=CC(=C\NCCNc2ccnc3cc(Cl)ccc23)/C1=O	0.0188 µg/mL (≈ 0.0343 µM)	7.6 µg/mL (≈ 13.8 µM)	1114.59	99.7%	80.6%	18 days	–
COc1cc(C(=O)/C=C/C2=CC(=C\NCCNc3ccnc4cc(Cl)ccc34)/C(=O)C(C)=C2)cc(OC)c1OC	0.0107 µg/mL (≈ 0.0191 µM)	9.61 µg/mL (≈ 17.2 µM)	1392.22	99.8%	82.1%	17 days	–
CC1=CC(/C=C/C(=O)c2cccs2)=CC(=C\NCCNc2ccnc3cc(Cl)ccc23)/C1=O	0.00975 µg/mL (≈ 0.0205 µM)	3.1 µg/mL (≈ 6.51 µM)	1414.59	99.8%	82.3%	16.2 days	–
CCC(C)C1=CC(/C=C/C(=O)c2ccccc2)=CC(=C\NCCNc2ccnc3cc(Cl)ccc23)/C1=O (stereo not given)	0.0136 µg/mL (≈ 0.0266 µM)	3.15 µg/mL (≈ 6.15 µM)	498.54	99.6%	83.2%	14.6 days	–
CCN(CC)CCCC(C)Nc1ccnc2cc(Cl)ccc12 (stereo not given) [CHLOROQUINE]	–	3.65 µg/mL (≈ 11.4 µM)	–	–	–	–	inhibition in vivo at 20 mg/kg/day (Plasmodium yoelii [6]): 99%; inhibition in vivo at 20 mg/kg/day (Plasmodium yoelii [7]): 93.9%; inhibition in vivo at 10 mg/kg/day (Plasmodium yoelii [8]): 99%; inhibition in vivo at 10 mg/kg/day (Plasmodium yoelii [9]): 93.6%; MST (Plasmodium yoelii [10]): >28 days; MST (Plasmodium yoelii [11]): 13.6 days
